# Reference: ChEMBL document CHEMBL1275408, “A chemical genomic screen in Saccharomyces cerevisiae reveals a role for diphthamidation of translation elongation factor 2 in inhibition of protein synthesis by sordarin” (2008)
# Calls of active or inactive are those of the source. No cut-off for these calls is given here.
# Columns and labels:
# [1] = tested on: Saccharomyces cerevisiae; assay: Antifungal activity against Saccharomyces cerevisiae BY4741 harboring TOK1 YJL093C mutant gene by spectrophotometry; assay type: functional
# Summary of the method: (§1)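 Haploid MATa BY4741 KanMX4 deletion strains pinned from frozen stocks into YPD + G418 (150 mg/liter), grown 3 days at 28°C to confluence, then pin-replicated into SC liquid with no drug or sordarin derivative GM193663 (2 ng/ml sensitivity; 62.5 ng/ml resistance). 28°C, OD595 read every 24 h for 5 days; growth scored relative to wild type on same plate and to untreated mutant.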
# [2] = tested on: Saccharomyces cerevisiae; assay: Antifungal activity against Saccharomyces cerevisiae BY4741 harboring FMP35 YIL157C mutant gene by spectrophotometry; assay type: functional
# Summary of the method: (§2)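 Screen of BY4741 KanMX4 deletion strains pre-grown 3 days at 28°C in YPD with G418 (150 mg/liter), then pinned into liquid SC containing GM193663. The sensitivity screen used 2 ng/ml; the resistance screen used 62.5 ng/ml, with validation at 62.5, 125 and 500 ng/ml. OD595 was read every 24 h over 5 days at 28°C. Growth was scored relative to wild type and to drug-free controls. Retests were at least in duplicate.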
# [3] = tested on: Saccharomyces cerevisiae; assay: Antifungal activity against Saccharomyces cerevisiae BY4741 harboring DLT1 YMR126C mutant gene by spectrophotometry; assay type: functional; summary of the method: as §2
# [4] = tested on: Saccharomyces cerevisiae; assay: Antifungal activity against Saccharomyces cerevisiae BY4741 harboring YBL100C mutation assessed as reduction in fungal growth at 2 ng/ml by spectrophotometry; assay type: functional, organism-based
# Summary of the method: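 Deletion strains (BY4741 background) pre-grown 3 days at 28°C in YPD + G418 (150 mg/liter), then pin-replicated into SC liquid containing 2 ng/ml GM193663 or no drug. 28°C, OD595 every 24 h over 5 days; growth scored against wild type on same plate and against drug-free mutant control; hits retested at least in duplicate at 2 ng/ml.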
# [5] = tested on: Saccharomyces cerevisiae; assay: Antifungal activity against Saccharomyces cerevisiae BY4741 harboring DOC1 YGL240W mutant gene by spectrophotometry; assay type: functional; summary of the method: as §2
# [6] = tested on: Saccharomyces cerevisiae; assay: Antifungal activity against Saccharomyces cerevisiae BY4741 harboring YMR141C mutation in unknown gene by spectrophotometry; assay type: functional
# Summary of the method: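 Deletion strains from the nonessential haploid MATa BY4741 collection (KanMX4 replacement) were grown in YPD with G418 at 28°C for 3 days, then pinned into liquid SC with or without sordarin derivative GM193663 (2 ng/ml for sensitivity, 62.5 ng/ml for resistance). Cultures were kept at 28°C and read at OD595 every 24 h for 5 days. Growth was scored against wild type on the same plate and against the drug-free control. Hits were retested at least in duplicate.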
# [7] = tested on: Saccharomyces cerevisiae; assay: Antifungal activity against Saccharomyces cerevisiae BY4741 harboring MTF1 YMR228W mutant gene by spectrophotometry; assay type: functional; summary of the method: as §1
# [8] = tested on: Saccharomyces cerevisiae; assay: Antifungal activity against Saccharomyces cerevisiae BY4741 harboring RPL16B YNL069C mutant gene by spectrophotometry; assay type: functional; summary of the method: as §1
# [9] = tested on: Saccharomyces cerevisiae; assay: Antifungal activity against Saccharomyces cerevisiae BY4741 harboring CNM67 YNL225C mutant gene assessed as reduction in fungal growth at 2 ng/ml by spectrophotometry; assay type: functional, organism-based
# Summary of the method: (§3)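 Haploid BY4741 KanMX4 deletion strains pre-grown in YPD with G418 (150 mg/liter) for 3 days at 28°C. They were then pin-replicated into liquid SC with sordarin derivative GM193663 at 2 ng/ml, or without drug. Plates were incubated at 28°C and OD595 read every 24 h for 5 days. Growth was scored against wild type on the same plate and against the drug-free mutant. Hits were retested at least in duplicate.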
# [10] = tested on: Saccharomyces cerevisiae; assay: Antifungal activity against Saccharomyces cerevisiae BY4741 harboring BUD9 YGR041W mutant gene by spectrophotometry; assay type: functional; summary of the method: as §2
# [11] = tested on: Saccharomyces cerevisiae; assay: Antifungal activity against Saccharomyces cerevisiae BY4741 harboring RBS1 YDL189W mutant gene by spectrophotometry; assay type: functional; summary of the method: as §1
# [12] = tested on: Saccharomyces cerevisiae; assay: Antifungal activity against Saccharomyces cerevisiae BY4741 harboring ATP1 YBL099W mutant gene assessed as reduction in fungal growth at 2 ng/ml by spectrophotometry; assay type: functional, organism-based; summary of the method: as §3
# [13] = tested on: Saccharomyces cerevisiae; assay: Antifungal activity against Saccharomyces cerevisiae BY4741 harboring RAM1 YDL090C mutant gene by spectrophotometry; assay type: functional; summary of the method: as §1
# [14] = tested on: Saccharomyces cerevisiae; assay: Antifungal activity against Saccharomyces cerevisiae BY4741 harboring ARN1 YHL040C mutant gene by spectrophotometry; assay type: functional; summary of the method: as §2
# [15] = tested on: Saccharomyces cerevisiae; assay: Antifungal activity against Saccharomyces cerevisiae BY4741 harboring DPH5 YLR172C mutant gene by spectrophotometry; assay type: functional; summary of the method: as §2
# [16] = tested on: Saccharomyces cerevisiae; assay: Antifungal activity against Saccharomyces cerevisiae BY4741 harboring SBE2 YDR351W mutant gene by spectrophotometry; assay type: functional; summary of the method: as §1
# [17] = tested on: Saccharomyces cerevisiae; assay: Antifungal activity against Saccharomyces cerevisiae BY4741 harboring COQ1 YBR003W mutant gene by spectrophotometry; assay type: functional; summary of the method: as §2
# [18] = tested on: Saccharomyces cerevisiae; assay: Antifungal activity against Saccharomyces cerevisiae BY4741 harboring deletion mutation in dph2 gene at 300 to 500 ng/ml after 24 hrs by liquid growth assay; assay type: functional
# [19] = tested on: Saccharomyces cerevisiae; assay: Antifungal activity against Saccharomyces cerevisiae BY4741 harboring AMS1 YGL156W mutant gene by spectrophotometry; assay type: functional; summary of the method: as §2
# [20] = tested on: Saccharomyces cerevisiae; assay: Antifungal activity against Saccharomyces cerevisiae BY4741 harboring UBX3 YDL091C mutant gene by spectrophotometry; assay type: functional; summary of the method: as §1
# [21] = tested on: Saccharomyces cerevisiae; assay: Antifungal activity against Saccharomyces cerevisiae BY4741 harboring DPH1 YIL103W mutant gene by spectrophotometry; assay type: functional; summary of the method: as §2
# [22] = tested on: Saccharomyces cerevisiae; assay: Antifungal activity against Saccharomyces cerevisiae BY4741 harboring RPL12B YDR418W mutant gene by spectrophotometry; assay type: functional; summary of the method: as §1
# [23] = tested on: Saccharomyces cerevisiae; assay: Antifungal activity against Saccharomyces cerevisiae BY4741 harboring RPL21A YBR191W mutant gene by spectrophotometry; assay type: functional; summary of the method: as §1
# [24] = tested on: Saccharomyces cerevisiae; assay: Antifungal activity against Saccharomyces cerevisiae BY4741 harboring PTP3 YER075C mutant gene by spectrophotometry; assay type: functional; summary of the method: as §1
# [25] = tested on: Saccharomyces cerevisiae; assay: Antifungal activity against Saccharomyces cerevisiae BY4741 harboring deletion mutation in dph5 gene at 100 ng/ml by plate assay; assay type: functional, organism-based
# Summary of the method: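 Spot test on solid SC glucose plates with or without 100 ng/ml sordarin. Drops of 10^5 cells plus 10-fold serial dilutions of each dph deletion strain were spotted alongside the parental strain. Plates were incubated at 28°C for 6 days and imaged every 24 h.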
# [26] = tested on: Saccharomyces cerevisiae; assay: Antifungal activity against Saccharomyces cerevisiae BY4741 harboring SHE2 YKL130C mutant gene by spectrophotometry; assay type: functional; summary of the method: as §1
# [27] = tested on: Saccharomyces cerevisiae; assay: Antifungal activity against Saccharomyces cerevisiae BY4741 harboring DIA4 YHR011W mutant gene by spectrophotometry; assay type: functional; summary of the method: as §2
# [28] = tested on: Saccharomyces cerevisiae; assay: Antifungal activity against Saccharomyces cerevisiae BY4741 harboring MRPL24 YMR193W mutant gene by spectrophotometry; assay type: functional; summary of the method: as §1
# [29] = tested on: Saccharomyces cerevisiae; assay: Antifungal activity against Saccharomyces cerevisiae BY4741 harboring KTR7 YIL085C mutant gene by spectrophotometry; assay type: functional; summary of the method: as §2
# [30] = tested on: Saccharomyces cerevisiae; assay: Antifungal activity against Saccharomyces cerevisiae BY4741 harboring YCL042W mutation by spectrophotometry; assay type: functional; summary of the method: as §1
# [31] = tested on: Saccharomyces cerevisiae; assay: Antifungal activity against Saccharomyces cerevisiae BY4741 harboring RPS4A YJR145C mutant gene by spectrophotometry; assay type: functional; summary of the method: as §1
# [32] = tested on: Saccharomyces cerevisiae; assay: Antifungal activity against Saccharomyces cerevisiae BY4741 harboring RMD9 YGL107C mutant gene by spectrophotometry; assay type: functional; summary of the method: as §1
# [33] = tested on: Saccharomyces cerevisiae; assay: Antifungal activity against Saccharomyces cerevisiae BY4741 harboring BEM2 YER155C mutant gene by spectrophotometry; assay type: functional; summary of the method: as §2
# [34] = tested on: Saccharomyces cerevisiae; assay: Antifungal activity against Saccharomyces cerevisiae BY4741 harboring ADY3 YDL239C mutant gene by spectrophotometry; assay type: functional; summary of the method: as §2
compound,measurement,setting,value
CO[C@H]1[C@@H](O)[C@H](O)[C@H](OC[C@@]23C[C@@H]4[C@H](C)CC[C@H]4[C@@]4(C=O)CC2C=C(C(C)C)[C@@]34C(=O)O)O[C@@H]1C [SORDARIN],MIC,[1],> 0.125 µg/mL
same,MIC,[2],> 0.5 µg/mL
same,MIC,[3],> 0.125 µg/mL
same,Activity,[4],Active
same,MIC,[5],> 0.5 µg/mL
same,MIC,[6],> 0.5 µg/mL
same,MIC,[7],> 0.125 µg/mL
same,MIC,[8],> 0.125 µg/mL
same,Activity,[9],Active
same,MIC,[10],> 0.125 µg/mL
same,MIC,[11],> 0.5 µg/mL
same,Activity,[12],Active
same,MIC,[13],> 0.5 µg/mL
same,MIC,[14],> 0.5 µg/mL
same,MIC,[15],> 0.5 µg/mL
same,MIC,[16],> 0.5 µg/mL
same,MIC,[17],> 0.5 µg/mL
same,Activity,[18],50%
same,MIC,[19],> 0.125 µg/mL
same,MIC,[20],> 0.5 µg/mL
same,MIC,[21],> 0.5 µg/mL
same,MIC,[22],> 0.5 µg/mL
same,MIC,[23],> 0.125 µg/mL
same,MIC,[24],> 0.125 µg/mL
same,MIC,[25],inactive
same,MIC,[26],> 0.125 µg/mL
same,MIC,[27],> 0.0625 µg/mL
same,MIC,[28],> 0.125 µg/mL
same,MIC,[29],> 0.5 µg/mL
same,MIC,[30],> 0.125 µg/mL
same,MIC,[31],> 0.0625 µg/mL
same,MIC,[32],> 0.125 µg/mL
same,MIC,[33],> 0.5 µg/mL
same,MIC,[34],> 0.0625 µg/mL
